Residue numbers refer to the chain shown, from its start.
Tests used:
Details in all cases: stereoisomer not certain
OR2C3 [1] = tested on: T1, OR2C3
T1 sequence (whole entry): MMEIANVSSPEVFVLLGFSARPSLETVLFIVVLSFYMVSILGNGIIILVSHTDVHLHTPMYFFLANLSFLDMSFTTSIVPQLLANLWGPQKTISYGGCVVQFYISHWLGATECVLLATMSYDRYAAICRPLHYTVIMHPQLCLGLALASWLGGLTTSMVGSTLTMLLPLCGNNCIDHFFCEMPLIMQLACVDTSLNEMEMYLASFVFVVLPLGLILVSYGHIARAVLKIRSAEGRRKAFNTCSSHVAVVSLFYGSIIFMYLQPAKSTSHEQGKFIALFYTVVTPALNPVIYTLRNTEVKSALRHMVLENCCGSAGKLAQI
Method in brief: (§1)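 Each receptor–molecule pair is labelled responsive or non-responsive (inactive) according to whether the original authors judged the measured signal statistically different from baseline. The data were taken from the main text and supplementary material of published papers and checked for typos and inconsistencies. Assay methods differed by source, with transient luciferase assays in mammalian cell lines being common.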

OR2C3 [2] = tested on: T2, OR2C3; remark: listed apart in the source
T2 sequence (whole entry): T1 sequence (whole entry) with A20T, V289L
Method in brief: as §1

OR2D2 (Homo sapiens) = target: T3, OR2D2 (Homo sapiens) (UniProt Q9H210)
T3 sequence (whole entry): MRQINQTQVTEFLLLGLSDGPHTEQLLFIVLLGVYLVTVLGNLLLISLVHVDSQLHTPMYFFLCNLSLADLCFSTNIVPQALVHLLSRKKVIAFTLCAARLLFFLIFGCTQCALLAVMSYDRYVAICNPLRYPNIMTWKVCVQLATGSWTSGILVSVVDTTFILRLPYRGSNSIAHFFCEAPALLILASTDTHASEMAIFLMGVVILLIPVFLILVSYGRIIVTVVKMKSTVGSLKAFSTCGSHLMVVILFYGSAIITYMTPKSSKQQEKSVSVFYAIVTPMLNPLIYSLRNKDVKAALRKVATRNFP
Method in brief: as §1

OR2D2 S148P I163T M202T = tested on: T4, OR2D2 S148P I163T M202T
T4 sequence (whole entry): T3 sequence (whole entry) with S148P, I163T, M202T
Method in brief: as §1

OR2D3 (Homo sapiens) = target: T5, OR2D3 (Homo sapiens) (UniProt Q8NGH3)
T5 sequence (whole entry): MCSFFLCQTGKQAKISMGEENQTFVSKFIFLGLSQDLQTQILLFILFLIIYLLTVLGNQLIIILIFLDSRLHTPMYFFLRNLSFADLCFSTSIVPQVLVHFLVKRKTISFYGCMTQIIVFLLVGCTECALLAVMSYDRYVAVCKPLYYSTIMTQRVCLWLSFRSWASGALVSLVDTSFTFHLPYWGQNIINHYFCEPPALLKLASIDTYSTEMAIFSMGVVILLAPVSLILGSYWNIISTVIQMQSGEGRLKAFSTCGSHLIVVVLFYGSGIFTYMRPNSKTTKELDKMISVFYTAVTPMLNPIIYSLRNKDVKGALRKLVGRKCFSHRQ
Method in brief: as §1

OR2D3 R155W = tested on: T6, OR2D3 R155W
T6 sequence (whole entry): T5 sequence (whole entry) with R155W
Method in brief: as §1

OR2F1 (Homo sapiens) = target: T7, OR2F1 (Homo sapiens) (UniProt Q13607)
T7 sequence (whole entry): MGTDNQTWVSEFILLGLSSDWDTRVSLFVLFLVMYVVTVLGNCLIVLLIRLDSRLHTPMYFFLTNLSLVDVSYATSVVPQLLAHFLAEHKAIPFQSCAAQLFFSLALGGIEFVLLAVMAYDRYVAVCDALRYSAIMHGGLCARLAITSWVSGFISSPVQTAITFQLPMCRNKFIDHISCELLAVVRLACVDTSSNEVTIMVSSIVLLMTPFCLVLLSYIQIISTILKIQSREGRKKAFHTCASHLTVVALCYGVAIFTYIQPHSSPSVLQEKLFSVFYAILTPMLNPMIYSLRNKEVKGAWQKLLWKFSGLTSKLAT
Method in brief: as §1

OR2F2 (Homo sapiens) = target: T8, OR2F2 (Homo sapiens) (UniProt O95006)
T8 sequence (whole entry): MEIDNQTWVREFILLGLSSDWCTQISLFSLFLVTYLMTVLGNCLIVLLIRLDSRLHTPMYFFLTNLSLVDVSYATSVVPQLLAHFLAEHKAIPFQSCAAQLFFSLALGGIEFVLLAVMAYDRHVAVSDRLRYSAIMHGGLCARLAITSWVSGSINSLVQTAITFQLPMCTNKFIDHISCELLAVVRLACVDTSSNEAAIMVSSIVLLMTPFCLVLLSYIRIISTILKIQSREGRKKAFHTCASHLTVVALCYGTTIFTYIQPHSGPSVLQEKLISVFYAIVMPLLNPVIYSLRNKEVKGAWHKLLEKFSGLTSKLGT
Method in brief: as §1

OR2G2 (Homo sapiens) = target: T9, OR2G2 (Homo sapiens) (UniProt Q8NGZ5)
T9 sequence (whole entry): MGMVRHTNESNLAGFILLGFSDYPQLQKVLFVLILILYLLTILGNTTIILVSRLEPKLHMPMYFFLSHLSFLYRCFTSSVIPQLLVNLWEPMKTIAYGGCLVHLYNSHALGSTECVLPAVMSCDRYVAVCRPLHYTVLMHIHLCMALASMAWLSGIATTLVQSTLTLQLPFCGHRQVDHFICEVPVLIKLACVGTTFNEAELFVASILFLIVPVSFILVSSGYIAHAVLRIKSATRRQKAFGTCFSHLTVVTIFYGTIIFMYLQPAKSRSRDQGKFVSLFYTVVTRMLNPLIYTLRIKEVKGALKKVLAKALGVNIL
Method in brief: as §1

OR2G2 L167P R236G = tested on: T10, OR2G2 L167P R236G
T10 sequence (whole entry): T9 sequence (whole entry) with L167P, R236G
Method in brief: as §1

OR2G3 (Homo sapiens) = target: T11, OR2G3 (Homo sapiens) (UniProt Q8NGZ4)
T11 sequence (whole entry): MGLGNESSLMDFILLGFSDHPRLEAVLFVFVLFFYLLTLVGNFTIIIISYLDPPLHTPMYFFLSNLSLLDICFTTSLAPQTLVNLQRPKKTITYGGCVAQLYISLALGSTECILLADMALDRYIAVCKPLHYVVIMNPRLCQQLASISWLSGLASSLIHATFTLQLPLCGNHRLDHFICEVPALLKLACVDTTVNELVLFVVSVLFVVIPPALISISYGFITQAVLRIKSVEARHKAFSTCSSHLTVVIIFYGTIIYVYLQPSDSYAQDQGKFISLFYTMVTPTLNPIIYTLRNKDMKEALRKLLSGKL
Method in brief: as §1

OR2G3 I289V = tested on: T12, OR2G3 I289V
T12 sequence (whole entry): T11 sequence (whole entry) with I289V
Method in brief: as §1

OR2G6 (Homo sapiens) = target: T13, OR2G6 (Homo sapiens) (UniProt Q5TZ20)
T13 sequence (whole entry): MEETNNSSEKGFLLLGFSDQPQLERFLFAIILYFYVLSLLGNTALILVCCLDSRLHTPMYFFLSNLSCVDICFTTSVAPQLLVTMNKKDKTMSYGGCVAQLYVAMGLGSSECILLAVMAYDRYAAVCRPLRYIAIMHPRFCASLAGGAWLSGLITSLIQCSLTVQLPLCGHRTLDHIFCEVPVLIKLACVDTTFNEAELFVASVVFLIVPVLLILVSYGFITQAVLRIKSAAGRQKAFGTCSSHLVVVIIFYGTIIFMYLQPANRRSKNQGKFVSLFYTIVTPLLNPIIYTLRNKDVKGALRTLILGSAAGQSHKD
Method in brief: as §1

OR2H1 (Homo sapiens) = target: T14, OR2H1 (Homo sapiens) (UniProt Q9GZK4)
T14 sequence (whole entry): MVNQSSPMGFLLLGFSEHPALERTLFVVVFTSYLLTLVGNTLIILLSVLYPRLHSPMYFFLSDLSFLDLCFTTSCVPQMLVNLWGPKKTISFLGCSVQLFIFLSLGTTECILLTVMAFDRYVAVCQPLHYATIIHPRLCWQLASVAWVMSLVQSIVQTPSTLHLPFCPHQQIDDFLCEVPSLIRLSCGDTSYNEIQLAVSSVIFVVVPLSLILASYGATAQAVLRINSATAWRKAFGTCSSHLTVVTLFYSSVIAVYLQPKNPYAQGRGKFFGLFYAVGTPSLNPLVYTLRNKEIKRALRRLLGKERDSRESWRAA
Method in brief: as §1

OR2H2 (Homo sapiens) = target: T15, OR2H2 (Homo sapiens) (UniProt O95918)
T15 sequence (whole entry): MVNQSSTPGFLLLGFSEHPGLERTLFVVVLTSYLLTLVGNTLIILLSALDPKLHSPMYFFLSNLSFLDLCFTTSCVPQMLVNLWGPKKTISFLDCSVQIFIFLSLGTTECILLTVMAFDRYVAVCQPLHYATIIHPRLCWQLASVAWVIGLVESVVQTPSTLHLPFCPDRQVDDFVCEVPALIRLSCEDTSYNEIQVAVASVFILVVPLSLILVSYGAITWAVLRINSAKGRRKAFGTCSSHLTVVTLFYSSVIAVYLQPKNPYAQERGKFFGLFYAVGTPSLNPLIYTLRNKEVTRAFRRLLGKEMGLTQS
Method in brief: as §1

OR2C3 (Homo sapiens) = target: T16, OR2C3 (Homo sapiens) (UniProt Q8N628)
T16 sequence (whole entry): T1 sequence (whole entry) with A20T, S68P, V289L
Method in brief: as §1

Measured: odorant receptor agonist call;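 note: active if original authors judged signal statistically different from baseline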

CCC1OC(=O)C(O)=C1C (configuration not stated)
not listed: OR2C3 (Homo sapiens)
inactive: all other assays above

CCCCCCC=CCCC=O
not listed: OR2C3 [1] | OR2C3 [2]
inactive: all other assays above

CC1=C(O)C(=O)C(C)O1 (configuration not stated)
not listed: OR2C3 (Homo sapiens)
inactive: all other assays above

CCc1ccc(CC(C)(C)C=O)cc1
inactive: OR2G2 (Homo sapiens)

CCC(S)C(C)CO (configuration not stated)
not listed: OR2C3 [1] | OR2C3 [2] | OR2D2 S148P I163T M202T | OR2D3 R155W | OR2G2 L167P R236G | OR2G3 I289V
inactive: all other assays above

CCC1OC(C)=C(O)C1=O (configuration not stated)
not listed: OR2C3 (Homo sapiens)
inactive: all other assays above

CCCCCC(S)C(C)CO (configuration not stated)
not listed: OR2C3 [1] | OR2C3 [2] | OR2D2 S148P I163T M202T | OR2D3 R155W | OR2G2 L167P R236G | OR2G3 I289V
inactive: all other assays above

CC(CO)CS (configuration not stated)
not listed: OR2C3 [1] | OR2C3 [2] | OR2D2 S148P I163T M202T | OR2D3 R155W | OR2G2 L167P R236G | OR2G3 I289V
inactive: all other assays above

CCCC(S)CCOC(C)=O (configuration not stated)
not listed: OR2C3 (Homo sapiens)
inactive: all other assays above

CC(CC=O)c1ccc(C(C)(C)C)cc1 (configuration not stated)
inactive: OR2G2 (Homo sapiens)

Cc1ccc(C(C)C)cc1O
inactive: OR2G2 (Homo sapiens)

From the M2OR odorant receptor database
